Screens: PubChem, The Scripps Research Institute Molecular Screening Center
In the library only some 1.6% were active in any assay of this set; here they are far more common.
HCV core dimer: inhibitors of HCV core protein dimerization, primary screen, biochemical, TR-FRET, high-throughput. TR-FRET GST/Flag-core106 dimerization, 1536-well. actives 0.33% (n = 300,000). AID 1899, 2009. inhibition, % at 5 µM;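 active = inhibition above the mean of all tested compounds plus 3 SD, set per screening campaign, cut at about 45% in these data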
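Material: Tagged HCV core106 pair (GST and Flag) | Amount: GST-core106 13.5 nM, Flag-core106 17 nM | Medium: KF-containing HEPES buffer, pH 7.45, DTT, CHAPS, BSA | Reagent: Eu donor and XL665 acceptor anti-tag antibodies | Schedule: 4 h at 22.5 °C | Technique: Time-resolved FRET, ex 340 nm, em 617 and 671 nm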
DNA FID counter: compounds displacing fluorescent DNA intercalator, primary screen, artefact control for HCV NS3 helicase inhibitor project, biochemical, FID fluorescence; DNA fluorescent intercalator displacement; inhibition, % at 7.9 µM; actives 0.17% (n = 290,000); AID 1845, 2009; in the data active = inhibition above about 37%;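 also: higher means more ethidium bromide displaced from hairpin DNA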
IMP-1 inh: IMP-1 metallo-beta-lactamase inhibitors, primary screen, biochemical, epi-absorbance readout, Pseudomonas aeruginosa enzyme; metallo-beta-lactamase IMP-1 (Pseudomonas aeruginosa); purified IMP-1, nitrocefin hydrolysis, epi-absorbance fluorescence; inhibition, % at 5.6 µM; actives 0.45% (n = 290,000);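 active = inhibition above the mean plus 3 SD of all compounds in the same screening run, cut at about 4.5% in these data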
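System – purified recombinant IMP-1 beta-lactamase · Input – IMP-1 dispensed at 0.2 nM · Timing – 15 min preincubation plus 25 min reaction at 25 °C · Signal – Epi-absorbance fluorescence, 480 nm excitation, 530 nm emission · Measure – percent IMP-1 inhibition derived from blank-referenced optical density · Controls – Enzyme-plus-DMSO low control, enzyme-free DMSO high control · Replication – singlicate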
VIM-2 inhibitor: VIM-2 metallo-beta-lactamase inhibitors, primary screen, biochemical, epi-absorbance readout, Pseudomonas aeruginosa enzyme; purified VIM-2, nitrocefin hydrolysis, epi-absorbance fluorescence; inhibition, % at 5.6 µM; actives 0.89% (n = 290,000);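 active = inhibition above the mean of all tested compounds plus 3 SD, cutoff set per screening run, cut at about 7.5% in these data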;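 also: red hydrolysis product quenches plate fluorescence so inhibitors raise well fluorescence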
Hits are given with their value; – = inactive; · = not tested or not shown.

SMILES | HCV core dimer | DNA FID counter | IMP-1 inh | VIM-2 inhibitor
CCOC(=O)c1cnc2c(C(F)(F)F)cccc2c1N1CCN(C)CC1 | – | – | – | –
NC(=NCCCCCCN=C(N)/N=C(\N)Nc1ccc(Cl)cc1)/N=C(\N)Nc1ccc(Cl)cc1 | – | 59.3 | – | –
Fc1ccc(-n2c(-c3ccc4c(c3)OCO4)n[nH]c2=S)cc1Cl | – | – | – | –
CC(=O)Nc1cccc(-c2nnc(SCC(=O)N3CCCCC3)n2C)c1 | – | – | – | –
C/C(=N/N=C1/NC(=O)CC(C(=O)Nc2ccccc2)S1)c1cccs1 (configuration not stated) | – | – | – | –
O=c1cc(CSc2nnnn2-c2ccccc2)nc(Nc2ccc(F)cc2)[nH]1 | – | – | – | 10.0
COc1ccc(C(=O)Nc2ccc(S(=O)(=O)N3CCN(C)CC3)cc2)cc1 | – | · | · | ·
O=C(c1cc2ccccc2oc1=O)N(Cc1ccc2c(c1)OCO2)Cc1ccco1 | – | – | 6.5 | –
Cc1ccc(NC(=O)C/C(N)=N/O)cc1C | – | – | – | –
CCN1CCN(C(=O)Cn2nc(C)c3sc4ccccc4c3c2=O)CC1 | – | – | – | 9.3
CC(C)CCn1c(CN2CCN(Cc3ccccc3)CC2)nc2c1c(=O)n(C)c(=O)n2C | – | – | – | –
COc1cccc(/C=C2/Sc3ccc(C(=O)NCCN4CCCCCC4)cc3NC2=O)c1 | – | – | – | –
COc1ccc(C(=O)NCCCN2CCOCC2)cc1OC | – | – | – | –
O=c1cc(CSc2n[nH]c(-c3ccncc3)n2)nc2sccn12 | 53 | – | – | –
Cc1cccc(-c2oc3ccc(-c4ccc5c(c4)OCO5)cc3c2-c2ccc(OC3CCCCO3)cc2)c1 (configuration not stated) | – | · | · | ·
CCOC(=O)C1CCCN(C(=O)c2cc3c(C)nc4ccccc4c3o2)C1 (configuration not stated) | – | – | – | 7.9
COc1ccc(-n2c(-c3ccccc3)nc(=S)c3c2CCCC3)cc1 | 77 | – | – | –
COC(=O)c1cc2occc2n1Cc1nc(-c2ccccc2Cl)oc1C | – | – | – | –
S=c1[nH]nc(C2CCCCC2)n1Cc1ccccc1 | – | – | – | 9.3
Cc1ccc(C)c(S(=O)(=O)Nc2ccc3oc(C)c(C(=O)O)c3c2)c1 | – | – | 6.0 | –
CCCCc1cc(=O)oc2c(C)c(OCC(=O)NCCN3CCOCC3)ccc12 | – | – | – | –
CCOc1ccccc1NC(=S)NCc1ccccc1 | – | – | – | –
CCCCN(C)CCNC(=O)c1cc2c(-c3ccccc3F)nn(C)c2s1 | – | – | – | 11
CCN(C(=O)COC(=O)c1cc2c(s1)CCCCC2)C1CCS(=O)(=O)C1 (configuration not stated) | – | – | – | –
CCOc1cc(/C=C2\CCCc3c2nc2ccccc2c3C(=O)O)ccc1OC | – | – | 6.9 | –
SMILES | HCV core dimer | DNA FID counter | IMP-1 inh | VIM-2 inhibitor
Cc1ccsc1/C=N/NC(=O)Nc1ccccc1 | – | – | – | –
NC1=CC(=O)c2cccc3cccc1c23 | – | – | 14 | –
COc1ccccc1NC(=O)CN1C(=O)C2(OCCCO2)c2ccccc21 | – | – | – | –
Cn1cnc2nc3n(c2c1=O)CCC3 | – | – | – | –
O=C(O)CC/C(=C\c1ccc(Cl)c([N+](=O)[O-])c1)c1nc2ccccc2s1 | – | – | – | 9.2
NCC(=O)N1CCC(C(=O)N[C@@H](Cc2c[nH]c3ccccc23)C(=O)O)CC1 | · | – | – | –
CCNC(=O)CSc1ncnc2sccc12 | 58.1 | – | – | –
CCOC(=O)c1c(-c2ccccc2)oc2ccc(OCC)cc12 | – | – | – | –
CCOc1cc(/C=C2\SC(=Nc3ccc(F)cc3)N(c3ccc(F)cc3)C2=O)ccc1OCC(=O)O | – | 44 | – | –
Cn1nc(C(C)(C)C)cc1C(=O)NNC(=O)c1ccccc1Cl | – | – | – | –
Cc1c(C)c2c(OCC(=O)NCc3cccnc3)cc3c(c2oc1=O)CCC(C)(C)O3 | – | – | – | 8.8
O=C(c1ccco1)N1CCN(c2ncnc3c2oc2ccccc23)CC1 | – | – | – | 10.0
O=C1c2cccc3c([N+](=O)[O-])ccc(c23)C(=O)N1O | – | – | – | 8.8
CCC(NC(=O)COc1cc2c(c3oc(=O)c(C)c(C)c13)CCC(C)(C)O2)C(=O)O (configuration not stated) | – | – | – | 11
COc1cc(C(c2c(C(=O)O)[nH]c3ccccc23)c2c(C(=O)O)[nH]c3ccccc23)ccc1OCc1ccccc1 | – | – | – | –
CCOC(=O)/C(C#N)=C/c1c(N2CCN(C)CC2)nc2ccccn2c1=O | – | – | – | –
CCOC(=O)C1CCCN(C2=NC(=O)/C(=C/c3ccc(OC)cc3)S2)C1 (configuration not stated) | – | – | – | –
NC(=O)C1CCN(S(=O)(=O)c2cccc(C(=O)O)c2)CC1 | – | – | 32 | –
Cc1cc2occ(CC(=O)Nc3nnc(C4CC4)s3)c2cc1C | – | – | 20 | –
O=C(CCn1c(=S)oc2ccccc21)Nc1ccccc1Br | – | – | – | –
CCC(Sc1nnc(-c2ccco2)n1C)C(=O)Nc1nnc(C)s1 (configuration not stated) | – | – | – | –
COc1cccc(-c2n[nH]c(=S)n2Cc2ccco2)c1 | – | – | – | 9.1
COc1cccc(=O)c2c(C)n(CC(=O)c3ccccc3)c(C)c12 | 67 | – | – | –
O=Cc1ccc(N2Cc3ccccc3C2)cc1 | – | – | – | –
Cc1ccc(OCc2nnc(SCC(=O)Nc3cccc4ccccc34)n2-c2ccccc2)cc1 | – | – | – | –
COc1ccccc1C(=O)Nc1cc(C)on1 | – | – | – | –
Cn1c(=O)c([N+](=O)[O-])c(NCCCn2ccnc2)c2ccccc21 | – | – | – | 7.9
CCOc1ccc(NC(=O)CSc2nnc(CCNC(=O)c3ccc(OC)cc3)n2C)cc1 | – | – | – | –
CC(C)C[C@@]12C(=O)N(c3ccc(Br)cc3)C(=O)N1[C@H](c1ccc(Br)cc1)[C@@H]1C(=O)N(C(C)(C)C)C(=O)[C@@H]12 | – | – | – | –
CCCCc1cc(=O)oc2cc(C)cc(OCC(=O)NCCN3CCOCC3)c12 | – | – | – | –
